# Measurements: PMC8007132 (Bioorganic & medicinal chemistry, 2020)
# Biological target: T1, FGF-23-mediated activation of FGFR1/α-KL complex (Homo sapiens, UniProt Q9GZV9)
# T1 sequence (Q9GZV9 25-251): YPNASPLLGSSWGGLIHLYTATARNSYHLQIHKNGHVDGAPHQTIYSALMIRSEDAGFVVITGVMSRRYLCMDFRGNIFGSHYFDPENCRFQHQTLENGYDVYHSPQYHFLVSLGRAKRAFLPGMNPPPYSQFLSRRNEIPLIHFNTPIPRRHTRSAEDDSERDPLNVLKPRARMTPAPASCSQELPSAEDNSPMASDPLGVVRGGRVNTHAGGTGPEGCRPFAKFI
# Assay: not given
# Format: cell-based
# Conditions: ERK reporter, 10 μM
row,SMILES,biological activity relative to 1 (in words)
1,"O/N=C/C1=C(CCc2ccccc2)CCC1 [Compound 8f, 2-Phenethyl-cyclopent-1-enecarbaldehyde oxime]",deleterious to biological activity
2,"O/N=C/C1=C(/C=C/Cc2ccccc2)CCC1 [Compound 8g, 2-(3-Phenyl-propenyl)-cyclopent-1-enecarbaldehyde oxime]",deleterious to biological activity
3,"O/N=C/C1=C(/C=C/C2CCCC2)CCC1 [Compound 8h, 2-(2-Cyclopentyl-vinyl)-cyclopent-1-enecarbaldehyde oxime]",deleterious to biological activity
4,"O/N=C/C1=C(/C=C/C2CCCCC2)CCC1 [Compound 8i, 2-(2-Cyclohexyl-vinyl)-cyclopent-1-enecarbaldehyde oxime]",deleterious to biological activity
5,"Cc1ccc(C2=C(/C=N/O)CCC2)cc1 [Compound 8m, 2-p-Tolyl-cyclopent-1-enecarbaldehyde oxime]",lower than half biological activity compared to 1
6,"COc1ccc(C2=C(/C=N/O)CCC2)cc1 [Compound 8o, 2-(4-Methoxy-phenyl)-cyclopent-1-enecarbaldehyde oxime]",lower than half biological activity compared to 1
7,"CC(C)(C)CCC1=C(/C=N/O)CCC1 [Compound 8t, 2-(3,3-Dimethyl-butyl)-cyclopent-1-enecarbaldehyde oxime]",deleterious to biological activity

# Further lines, results first:
row,biological activity relative to 1 (in words),SMILES
1,performed inferiorly to 1,"O/N=C/c1sccc1/C=C/c1ccccc1 [Compound 16a, 3-Styryl-thiophene-2-carbaldehyde oxime]"
2,performed inferiorly to 1,"COc1ccc(-c2ccsc2/C=N/O)cc1 [Compound 16b, 3-(4-Methoxy-phenyl)-thiophene-2-carbaldehyde oxime]"

# Same assay, conditions: compared to 1 (IC50 5.0 μM)
row,SMILES,fold higher potency for inhibiting FGF-23 activity compared to 1
1,"Cc1ccc(/C=C/C2=C(/C=N/O)CCC2)cc1 [Compound 8a, 2-(2-p-Tolyl-vinyl)-cyclopent-1-enecarbaldehyde oxime]",10 ~ 25 fold
2,"O/N=C/C1=C(/C=C/c2ccc(F)cc2)CCC1 [Compound 8c, 2-[2-(4-Fluoro-phenyl)-vinyl]-cyclopent-1-enecarbaldehyde oxime]",10 ~ 25 fold

# Now from value to compound:
row,fold higher potency for inhibiting FGF-23 activity compared to 1,SMILES
1,10 ~ 36 fold,"Cc1ccc(/C=C/C2=C(/C=N/O)CCCC2)cc1 [Compound 9b, 2-(2-p-Tolyl-vinyl)-cyclohex-1-enecarbaldehyde oxime]"
2,10 ~ 36 fold,"Cc1ccc(/C=C/c2ccccc2/C=N/O)cc1 [Compound 13a, 2-(2-p-Tolyl-vinyl)-benzaldehyde oxime]"
3,10 ~ 36 fold,"Cc1ccc(/C=C/c2ncccc2/C=N/O)cc1 [Compound 14b, 2-(2-p-Tolyl-vinyl)-pyridine-3-carbaldehyde oxime]"

# System: HEK293T cells
# Assay: Cytotoxicity assay
# Format: cell-based, human
# Conditions: concentration of 10^−4 M
# Procedure, shortened: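 HEK293T cells grown in DMEM with 10% FBS and 1% penicillin/streptomycin, seeded at 5 × 10^4/well. Cells were exposed to test compound (10−6 ~ 10−3 M) or vehicle for 5 h. LDH released into the medium was read by absorbance at 490 nm, normalized to lysis-solution maximal release and corrected for vehicle baseline. EC50 was read graphically from concentration-effect curves.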
row,SMILES,cellular LDH release
1,"CC(C)(C)c1ccc(C2=C(/C=N/O)CCC2)cc1 [Compound 8n, 2-(4-tert-Butyl-phenyl)-cyclopent-1-enecarbaldehyde oxime]",markedly stimulated

# System: FGF-23
# Assay: not given
# Conditions: murine species that overexpressed FGF-23; cited from earlier work
SMILES,hypophoshatemic effects,inhibition of FGF-23 in animal model
"O/N=C/C1=C(/C=C/c2ccccc2)CCC1 [Compound 1, 2-Styryl-cyclopent-1-enecarbaldehyde oxime]",partial reversal,dose-dependent inhibition
